Data set [1] deals with Raji. Description: Induction of apoptosis in human Raji cells assessed as downregulation of Cyclin D3 expression after 12 hrs by Western blot method. It is filed as functional, cell-based. A digest of the protocol:
(§1)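 After compound exposure (12 h for cell-cycle and apoptosis markers), RAJI cells were lysed in 1% NP-40 buffer. Protein at 50 μg per lane was run on 3–12% SDS-PAGE and transferred to nitrocellulose. Blots were probed with primary antibodies (GAPDH as loading reference) and detected with an HRP secondary and enhanced chemiluminescence.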

Data set [2] in a line: Inhibition of NM23-H2 binding to 5'-FAM labeled c-Myc Pu27 G-quadruplex DNA (unknown origin) at 10 uM preincubated for 1 hr followed by NM23-H2 addition by electrophoretic mobility shift assay relative to control. An outline of the steps:
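Annealed labeled Pu27 (1.5 μM) preincubated 1 h at 25 °C with 10 μM ligand or 5% DMSO. Recombinant His-tagged NM23-H2 (0.5 μM, E. coli BL21, nickel-purified) then added for 1 h at 37 °C. Complexes resolved on 5% native polyacrylamide gel in 0.5× TBE at 4 °C. Inhibition taken as loss of complex band intensity versus no-compound band set at 100%. Run three times.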

For data set [3], the species on record is Homo sapiens. Description: Stabilization of c-Myc G-quadruplex DNA in human CA46 cells assessed as decrease in amplification of exon-1 up to 4 uM after 12 hrs by RT-PCR method. Type of data set: cell-based. An outline of the steps:
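Exon-specific assay: RAJI and CA46 cells exposed to various ligand concentrations for 12 h; total RNA (2 μg) reverse-transcribed with oligo dT18 and M-MLV (42 °C 1 h). c-MYC exon 1 and exon 2, NM23-H2 and β-actin amplified by real-time PCR, products run on 1% agarose; untreated cells as control; three repeats, two-tailed unpaired t test.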

The next data set has as its system Mus musculus. Description: Toxicity in NOD/SCID nude mouse xenografted with human Raji cells assessed as reduction in body weight at 15 to 30 mg/kg, ip administered once daily for 2 weeks measured every day during compound dosing. It is filed as organism-based. The conditions noted are these: in vivo, 336 h. A digest of the protocol: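 NOD/SCID mice implanted subcutaneously in the underarm with 5 × 10^6 RAJI cells in 100 μL RPMI 1640 with 10% serum; tumours grown about 1 week, then mice randomized. Body weight recorded daily; organ weights taken at end.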
On the technique in general: In xenograft studies the graft and the host belong to different species.

For data set [4], the system named is Raji. The data set can be described thus: Induction of apoptosis in human Raji cells assessed as upregulation of cleaved caspase-9 expression up to 4 uM after 12 hrs by Western blot method. It is filed as functional, cell-based. An outline of the steps: as §1
In general terms: Immunoblotting shows a protein as a band on a membrane.

The species named for data set [5] is Homo sapiens. The data set can be described thus: Stabilization of c-Myc G-quadruplex DNA in human Raji cells assessed as downregulation of c-Myc mRNA level at 2 uM after 12 hrs by RT-PCR method relative to control. It is filed as cell-based. A digest of the protocol:
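RAJI, CCRF-CEM and U266B1 grown in RPMI 1640 with 10% fetal calf serum at 37 °C, plated at 1 × 10^6 cells/well overnight, then treated 12 h with 4, 2, 1 or 0.5 μM (DMSO control). RNA (2 μg) reverse-transcribed with oligo dT18/M-MLV; c-MYC, NM23-H2 and β-actin amplified by real-time PCR, checked on 1.5% agarose.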

For data set [6], the system named is Raji. Description: Cell cycle arrest in human Raji cells assessed as accumulation at S phase after 48 hrs by propidium iodide staining based flow cytometry (reference value: 32.2%). Type of data set: functional. In general terms: Flow cytometry measures light scatter and fluorescence of single cells or particles in a stream.
Data set [7] in a line: Binding affinity to 5'-FAM labeled c-Myc Pu27 G-quadruplex DNA (unknown origin) in presence of K+ ions by MST analysis. A digest of the protocol:
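The DNA was annealed at 95 °C for 5 min, slowly cooled and held at 4 °C overnight. Ligand was run as a 12-point series, 0–20 μM for Pu27 and up to 200 μM for duplex. MST was measured, and KD was fitted to a Hill model from three replicates.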

Data set [8] deals with Raji. Description: Induction of apoptosis in human Raji cells assessed as necrotic cells at 1 uM after 48 hrs by Annexin V-FITC/propidium iodide staining based flow cytometry relative to control. Type of data set: functional. An outline of the steps: (§2)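 RAJI cells exposed to compound or control medium for 12 or 48 h were washed in PBS and resuspended in binding buffer. They were stained with FITC annexin V and PI for 15 min in the dark, and fluorescence was measured by flow cytometry.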

Data set [9] deals with Raji. The data set can be described thus: Induction of apoptosis in human Raji cells assessed as late apoptotic cells at 1 uM after 12 hrs by Annexin V-FITC/propidium iodide staining based flow cytometry relative to control. Type of data set: functional. A digest of the protocol: as §2
The test system of data set [10] is Raji. Description: Induction of apoptosis in human Raji cells assessed as upregulation of cleaved PARP expression up to 4 uM after 12 hrs by Western blot method. Type of data set: functional, cell-based. A digest of the protocol: as §1
Data set [11] is filed under the species Homo sapiens. The data set can be described thus: Stabilization of c-Myc G-quadruplex DNA in human Raji cells assessed as downregulation of c-Myc protein level after 6 hrs by Western blot method. Type of data set: cell-based. A digest of the protocol: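 Western blot of RAJI cells treated either with 1 μM for 6, 12, 24 and 48 h or with graded concentrations for 6 h. Lysed in 1% NP-40, 50 μg protein/lane on 3–12% SDS-PAGE, nitrocellulose, probed for c-MYC, NM23-H2, GAPDH loading control, HRP secondary with ECL; untreated control, three replicates.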

Data set [12] has as its system Raji. Description: Induction of apoptosis in human Raji cells assessed as necrotic cells at 1 uM after 12 hrs by Annexin V-FITC/propidium iodide staining based flow cytometry relative to control. It is filed as functional. A digest of the protocol:
as §2

Data set [13] is filed under the species Homo sapiens. Description: Inhibition of NM23-H2 binding to c-Myc G-quadruplex DNA in human Raji cells up to 4 uM after 6 hrs by ChIP-PCR method. It is filed as cell-based.
Data set [14] can be described thus: Stabilization of c-Myc Pu27 G-quadruplex DNA (unknown origin) assessed as induction of parallel G-quadruplex formation in presence of K+ ions by CD spectroscopic analysis. A digest of the protocol: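 CD spectra: Pu27 at 5 μM in 10 mM Tris-HCl pH 7.4 without or with 100 mM KCl, annealed 95 °C 5 min, slow-cooled, kept at 4 °C overnight, with ligand. Scanned 230–400 in a 4 mm quartz cuvette, 1 nm bandwidth and step, 0.5 s/point; buffer baseline subtracted.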

Data set [15] deals with Raji. The data set can be described thus: Cell cycle arrest in human Raji cells assessed as accumulation at G0/G1 phase after 12 hrs by propidium iodide staining based flow cytometry (reference value: 38.5%). It is filed as functional.
Data set [16] has as its system Raji. The data set can be described thus: Cell cycle arrest in human Raji cells assessed as accumulation at G0/G1 phase after 48 hrs by propidium iodide staining based flow cytometry (reference value: 38.5%). Type of data set: functional.
Data set [17] has as its system Raji. The data set can be described thus: Effect on NM23-H2 protein expression in human Raji cells up to 4 uM up to 48 hrs by Western blot method. Type of data set: functional, cell-based. An outline of the steps: as §1
The test system of data set [18] is Raji. Description: Cell cycle arrest in human Raji cells assessed as accumulation at G2/M phase after 24 hrs by propidium iodide staining based flow cytometry (reference value: 24.4%). It is filed as functional.
The test system of data set [19] is Raji. The data set can be described thus: Antiproliferative activity against human Raji cells measured every 3 days up to 15 days. It is filed as functional, cell-based. An outline of the steps:
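RAJI cells (1.0 × 10^5 per well, six-well plates) were exposed every 3 days to a subcytotoxic ligand concentration or 0.1% DMSO. At each point cells were counted and viability checked, then flasks were reseeded at 1.0 × 10^5 cells. This continued for 15 days.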

For data set [20], the system named is Raji. The data set can be described thus: Induction of apoptosis in human Raji cells assessed as early apoptotic cells at 1 uM after 12 hrs by Annexin V-FITC/propidium iodide staining based flow cytometry (reference value: 2.3%). Type of data set: functional. An outline of the steps: as §2
Data set [21] has as its system Raji. Description: Cell cycle arrest in human Raji cells assessed as accumulation at G2/M phase after 48 hrs by propidium iodide staining based flow cytometry (reference value: 24.4%). Type of data set: functional.

The source made the active and inactive calls. No cut-off for these calls is given here. A value given as a limit tells only on which side of the number the result lay.

Regarding `CN(C)CCCNc1c2ccccc2nc2c1oc1ccc(OCC3CCN(C)CC3)cc12`, the Activity result was “Dose-dependent effect” in the data set with Raji [1]; “Non-Toxic” in the data set with Mus musculus; over 80% in the data set filed under Homo sapiens [5]; 21.4% in the data set on Raji [6]; 0% with Raji [8]; 0.3% in the data set with Raji [9]. Besides, the Activity result was “Dose-dependent effect” in the data set listed under Homo sapiens [11]; 0% with Raji [12]; “Dose-dependent effect” in data set [14]; 60.2% in the data set on Raji [15]; 57.1% with Raji [16]; 19.3% with Raji [18]. Also, the Activity result in the data set with Raji [19] was “Dose-dependent effect”; in the data set on Raji [20], 18.9%; in the data set on Raji [21], 16.6%. Further, in data set [2], the inhibition (in general, the drop in the measured response relative to a control, in per cent) was over 80%. Moreover, the outcome in the data set listed under Homo sapiens [3], with Raji [4], with Raji [10] and in the data set listed under Homo sapiens [13] was Active. Moreover, the Kd (as a rule, the equilibrium constant for the complex coming apart) in [7] was found to be 1300 nM. The outcome with Raji [17] was inactive.

The record behind these values is ChEMBL document CHEMBL4011629, “New Disubstituted Quindoline Derivatives Inhibiting Burkitt's Lymphoma Cell Proliferation by Impeding c-MYC Transcription” (J Med Chem, 2017).
